Data: ChEMBL document CHEMBL1135128, “Structure-Activity studies for a novel series of tricyclic dihydropyrimidines as K(ATP) channel openers (KCOs)” (Bioorg Med Chem Lett, 2002)

Columns and labels:
[1] = target: Sulfonylurea receptors; K-ATP channels; assay: Potassium channel opening activity determined in cultured guinea pig urinary bladder cells; type: functional, cell-based, Cavia porcellus
How it was run: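 Membrane potential change read as DiBAC dye fluorescence in a 96-well cell-based kinetic FLIPR assay. Fluorescence changes were compared with the response to the KCO P1075, and each compound's maximal response was expressed as % of the P1075 response.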

[2] = PEC50 for functional potassium channel opening activity in isolated bladder strips

EC50 [1] | EC50 [2] | Compound
12000 nM |  | OC1=C2C(=Nc3c(-c4ccco4)cnn3C2c2ccc(Cl)c(Cl)c2)CCC1 (configuration not stated)
290 nM |  | OC1=C2C(=Nc3ccnn3C2c2ccc(F)c(C(F)(F)F)c2)CCC1 (configuration not stated)
1100 nM |  | OC1=C2C(=Nc3ccnn3C2c2cccc(Cl)c2)CCC1 (configuration not stated)
> 10000 nM |  | Cc1cccc(C2C3=C(O)CCCC3=Nc3ccnn32)c1 (configuration not stated)
> 10000 nM |  | OC1=C2C(=Nc3ncnn3C2c2ccc(F)c(Br)c2)CCC1 (configuration not stated)
310 nM |  | O=[N+]([O-])c1cc(C2C3=C(O)CCCC3=Nc3ccnn32)ccc1Cl (configuration not stated)
256 nM |  | OC1=C2C(=Nc3ccnn3C2c2ccc(F)c(Cl)c2)CCC1 (configuration not stated)
394 nM |  | OC1=C2C(=Nc3c(Br)cnn3C2c2ccc(F)c(Br)c2)CCC1 (configuration not stated)

The remaining lines, values behind:

Compound | EC50 [1] | EC50 [2]
N#Cc1cccc(C2C3=C(CCCC3=O)NC3=C2C(=O)CCC3)c1 | 3800 nM | 
OC1=C2C(=Nc3ccnn3C2c2ccc(Cl)c(C(F)(F)F)c2)CCC1 (configuration not stated) | 187 nM | 
OC1=C2C(=Nc3ccnn3C2c2ccc(F)cc2)CCC1 (configuration not stated) | 7800 nM | 
OC1=C2C(=Nc3nnnn3C2c2ccc(F)c(Br)c2)CCC1 (configuration not stated) | > 10000 nM | 
OC1=C2C(=Nc3n[nH]cc3C2c2ccc(F)c(Br)c2)CCC1 (configuration not stated) | > 10000 nM | 
OC1=C2C(=Nc3c(-c4cccc(F)c4)cnn3C2c2ccc(Cl)c(Cl)c2)CCC1 (configuration not stated) | 3200 nM | 
OC1=C2C(=Nc3ccnn3C2c2ccc(Br)c(F)c2)CCC1 (configuration not stated) | 30 nM | 
CC1(C)CC(=O)C2C(C1)Nc1ccnn1C2c1ccc(F)c(Br)c1 (configuration not stated) | 9700 nM | 
CC(C)(C)c1cc2n(n1)C(c1ccc(F)c(Br)c1)C1=C(O)CCCC1=N2 (configuration not stated) | 12000 nM | 
O=C1CSCC2Nc3ccnn3C(c3ccc(F)c(Br)c3)C12 (configuration not stated) | 40 nM | 
OC1=C2C(=Nc3ccnn3C2c2ccc(F)c(Br)c2)CCC1 (configuration not stated) | 30 nM | 339 nM
CC1(C)CCC2Nc3ccnn3C(c3ccc(F)c(Br)c3)C2C1=O (configuration not stated) | 35 nM | 1000 nM
O=S1(=O)CCCC2Nc3ccnn3C(c3ccc(F)c(Br)c3)C21 (configuration not stated) | 910 nM | 
OC1=C2C(=Nc3ccnn3C2c2cccc(OC(F)(F)F)c2)CCC1 (configuration not stated) | 1700 nM | 
N#Cc1cccc(C2C3=C(O)CCCC3=Nc3ccnn32)c1 (configuration not stated) | 2860 nM | 
OC1=C2C(=Nc3ccnn3C2c2cccc(Br)c2)CCC1 (configuration not stated) | 550 nM | 
OC1=C2C(=Nc3ccnn3C2c2ccc(Cl)c(Cl)c2)CCC1 (configuration not stated) | 130 nM | 
